Here are results for 14 compounds from ChEMBL document CHEMBL3351568, “2-Aminobenzoxazole ligands of the hepatitis C virus internal ribosome entry site” (Bioorg Med Chem Lett, 2014).

The target of this assay is Internal ribosome entry site (IRES). As to the kind of experiment: Binding affinity to HCV cyanine dye-labeled IRES subdomain 2a RNA by FRET assay in presence of tRNA. The arrangement: species or system Hepacivirus hominis. In outline:
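IRES subdomain IIa RNA target binding by FRET, following a previously described method. Compounds were titrated in triplicate experiments, and the data were averaged. EC50 came from fitting a single-site binding dose-response curve to the averaged data.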
For `CN(C)CCCNc1nc2ccc(N)cc2o1`, the EC50 was determined as 120 µM.

Take `CN(C)CCCNc1nc2cc(N)ccc2o1`: the EC50 turned out to be 52 µM.

As to `Nc1ccc2nc(NCCCN3CCCCC3)oc2c1`, the EC50 is 47 µM.

For `Nc1ccc2nc(NCCCN3CCOCC3)oc2c1`, the EC50 was found to be 43 µM.

As to `CN(C)CCNc1nc2ccc(N)cc2o1`, the EC50 turned out to be 500 µM.

`Nc1ccc2nc(NCCN3CCCCC3)oc2c1`: the EC50 was found to be 88 µM.

In the case of `CN(C)CCCNc1nc2cccc(N)c2o1`, the EC50 was 31 µM.

On to `CN(C)CCCNc1nc2ccccc2o1`, for which the EC50 is 110 µM.

Regarding `CN(C)CCCNc1ccc2nc(N)oc2c1`, the EC50 amounted to 25 µM.

`Nc1nc2ccc(Nc3ccccc3)cc2o1`: the half-maximal effective concentration (EC50) was determined as 90 µM.

As for `Nc1nc2ccc(NCc3ccccc3)cc2o1`, the EC50 came out at 27 µM.

For `CN(C)CCN(C)Cc1cccc2nc(N)oc12`, the EC50 amounted to 190 µM.

`CN(CCC(=O)N(C)C)Cc1cccc2nc(N)oc12`: the EC50 came out at 600 µM.

As for `CN(C)CCCNc1ccc2nc(NCCCN(C)C)oc2c1`, the EC50 came out at 63 µM.

In general, EC50 refers to the concentration at which the effect is half-maximal.
